Assay results reported in ChEMBL document CHEMBL1156957, “Synthesis, antitubulin, and antiproliferative SAR of analogues of 2-methoxyestradiol-3,17-O,O-bis-sulfamate” (J Med Chem, 2010).

How the values were obtained:
[1] = species on record: Bos taurus; experiment: Displacement of [3H]colchicine from bovine brain tubulin at 5 uM after 10 mins
[2] = Inhibition of bovine brain tubulin assembly assessed as decrease in turbidity after 20 mins; parameters: species or system Bos taurus
Summary of the method: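 Bovine brain tubulin at 1.0 mg/mL (10 μM) preincubated 15 min at 30 °C with varying compound concentrations, no GTP. Chilled on ice, then GTP added (0.4 mM final). Baseline taken at 0 °C, then rapid jump to 30 °C and turbidity rise followed spectrophotometrically for 20 min. IC50 is the concentration halving the turbidity increase.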

[3] = system: DU-145; experiment: Antiproliferative activity against human DU145 cells after 96 hrs by WST-1 assay; format: functional; conditions: DU-145, 96 h
Summary of the method: (§1)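 DU-145 and MDA-MB-231 cells kept in RPMI-1640 with 10% FBS, penicillin and streptomycin at 37 °C, 5% CO2. Seeded at 5000 cells/well and exposed to 10^-9–10^-4 M compound or vehicle for 96 h. Live cells counted by WST-1. Viability taken as percent of mean control and GI50 derived. Triplicate experiments.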

[4] = system: MDA-MB-231; experiment: Antiproliferative activity against human MDA-MB-231 cells after 96 hrs by WST-1 assay; format: functional; conditions: MDA-MB-231, 96 h; summary of the method: as §1
[5] = system: HOP-62; experiment: Antiproliferative activity against human HOP62 cells after 96 hrs by WST-1 assay; format: functional; conditions: HOP-62, 96 h
[6] = system: SF-539; experiment: Antiproliferative activity against human SF539 cells after 96 hrs by WST-1 assay; format: functional; conditions: SF-539, 96 h
[7] = system: OVCAR-3; experiment: Antiproliferative activity against human OVCAR-3 cells after 96 hrs by WST-1 assay; format: functional; conditions: OVCAR-3, 96 h
[8] = system: HCT-116; experiment: Antiproliferative activity against human HCT116 cells after 96 hrs by WST-1 assay; format: functional; conditions: HCT-116, 96 h
[9] = system: SN12C; experiment: Antiproliferative activity against human SN12C cells after 96 hrs by WST-1 assay; format: functional
[10] = system: UACC-62; experiment: Antiproliferative activity against human UACC62 cells after 96 hrs by WST-1 assay; format: functional; conditions: UACC-62, 96 h

Structure (SMILES) | inhibition [1] [%] | IC50 [2] [µM] | GI50 [3] [µM] | GI50 [4] [µM] | GI50 [5] [µM] | GI50 [6] [µM] | GI50 [7] [µM] | GI50 [8] [µM] | GI50 [9] [µM] | GI50 [10] [µM]
COc1cc2c(cc1OS(N)(=O)=O)CC[C@@H]1[C@@H]2CC[C@]2(C)[C@@H](CC#N)CC[C@@H]12 | 78 | 1.3 | 0.062 | 0.071 |  |  |  |  |  | 
COc1cc2c(cc1O)CC[C@@H]1[C@@H]2CC[C@]2(C)[C@@H](NS(N)(=O)=O)CC[C@@H]12 |  |  | 58.6 |  |  |  |  |  |  | 
CCc1cc2c(cc1O)CC[C@@H]1[C@@H]2CC[C@]2(C)[C@@H](NS(N)(=O)=O)CC[C@@H]12 |  |  | > 100 |  |  |  |  |  |  | 
CCc1cc2c(cc1O)CC[C@@H]1[C@@H]2CC[C@]2(C)[C@@H](N)CC[C@@H]12 |  |  | 60.8 |  |  |  |  |  |  | 
CCc1cc2c(cc1OS(N)(=O)=O)CC[C@@H]1[C@@H]2CC[C@]2(C)[C@@H](OS(C)(=O)=O)CC[C@@H]12 | 49 | 1.6 | 0.57 | 0.2 | < 0.01 | < 0.01 | < 0.01 | < 0.01 | < 0.01 | < 0.01
CCc1cc2c(cc1OS(N)(=O)=O)CC[C@@H]1[C@@H]2CC[C@]2(C)[C@@H](NS(C)(=O)=O)CC[C@@H]12 |  |  | 0.84 | 3.52 | 4.17 | 0.47 | 0.71 | 4.37 | 6.92 | 5.89
COc1cc2c(cc1O)CC[C@@H]1[C@@H]2CC[C@]2(C)[C@@H](OS(C)(=O)=O)CC[C@@H]12 |  |  | 4.2 | 2.37 |  |  |  |  |  | 
COc1cc2c(cc1OS(N)(=O)=O)CC[C@@H]1[C@@H]2CC[C@]2(C)[C@@H](OS(C)(=O)=O)CC[C@@H]12 |  |  | 0.52 | 0.23 | 1.17 | 0.34 | 0.54 | 0.78 | 3.1 | 0.65
CCc1cc2c(cc1OS(N)(=O)=O)CC[C@@H]1[C@@H]2CC[C@]2(C)[C@@H](CS(C)(=O)=O)CC[C@@H]12 | 37 | 2.1 | 0.19 | 0.23 | < 0.01 | < 0.01 | < 0.01 | < 0.01 | < 0.01 | 10.7
CCc1cc2c(cc1OS(N)(=O)=O)CC[C@@H]1[C@@H]2CC[C@]2(C)[C@@H](CN(C)C)CC[C@@H]12 |  |  | 3.05 | 4.03 | 13.5 | 12.6 | 12.6 | 9.1 | 18.2 | 11.7
CCc1cc2c(cc1OS(N)(=O)=O)CC[C@@H]1[C@@H]2CC[C@]2(C)[C@@H](CC#N)CC[C@@H]12 |  |  | 0.054 | 0.141 |  |  |  |  |  | 
CCc1cc2c(cc1O)CC[C@@H]1[C@@H]2CC[C@]2(C)[C@@H](C[N+](=O)[O-])CC[C@@H]12 |  |  | 12.2 | 10.4 |  |  |  |  |  | 
COc1cc2c(cc1OS(N)(=O)=O)CC[C@@H]1[C@@H]2CC[C@]2(C)[C@@H](OS(N)(=O)=O)CC[C@@H]12 | 28 | 2.2 |  |  | 0.051 | 0.036 | < 0.01 | 0.045 |  | < 0.01
CCc1cc2c(cc1OS(N)(=O)=O)CC[C@@H]1[C@@H]2CC[C@@]2(C)[C@H]1CC[C@@H]2S(C)(=O)=O | 28 | 3.6 | 0.11 | 0.23 |  |  |  |  |  | 
COc1cc2c(cc1O)CC[C@@H]1[C@@H]2CC[C@]2(C)[C@@H](O)CC[C@@H]12 [2-METHOXYESTRADIOL] | 17 | 7 | 1.22 |  | 0.7 | 0.32 | 0.21 | 0.47 | 0.95 | 0.36
Cc1cc2c(cc1OS(N)(=O)=O)CC[C@@H]1[C@@H]2CC[C@]2(C)C(OS(N)(=O)=O)CC[C@@H]12 (some centres not stated) | 46 | 1.3 | 0.38 |  |  |  |  |  |  | 

Structure (SMILES) | inhibition [1] [%] | IC50 [2] [µM] | GI50 [3] [µM] | GI50 [4] [µM] | GI50 [5] [µM] | GI50 [6] [µM] | GI50 [7] [µM] | GI50 [8] [µM] | GI50 [9] [µM] | GI50 [10] [µM]
CCc1cc2c(cc1O)CC[C@@H]1[C@@H]2CC[C@]2(C)[C@@H](CCN(C)C)CC[C@@H]12 |  |  | 7.96 | 4.74 |  |  |  |  |  | 
CCCc1cc2c(cc1OS(N)(=O)=O)CC[C@@H]1[C@@H]2CC[C@]2(C)C(OS(N)(=O)=O)CC[C@@H]12 (some centres not stated) |  | 20 | 3.4 |  |  |  |  |  |  | 
CCc1cc2c(cc1OS(N)(=O)=O)CC[C@@H]1[C@@H]2CC[C@]2(C)[C@@H](OS(N)(=O)=O)CC[C@@H]12 | 45 | 1.3 |  |  | < 0.01 | < 0.01 | < 0.01 |  | 0.028 | < 0.01
COc1cc2c(cc1O)CC[C@@H]1[C@@H]2CC[C@]2(C)[C@@H](N)CC[C@@H]12 |  |  | 2.64 | 3.56 |  |  |  |  |  | 
CCc1cc2c(cc1OS(N)(=O)=O)CC[C@@H]1[C@@H]2CC[C@]2(C)[C@@H](CCN(C)C)CC[C@@H]12 |  |  | 3.54 | 2.96 |  |  |  |  |  | 
COc1cc2c(cc1O)CC[C@@H]1[C@@H]2CC[C@]2(C)[C@@H](NS(C)(=O)=O)CC[C@@H]12 |  |  | > 100 |  | > 100 | > 100 | > 100 | 60.3 | > 100 | > 100
COc1cc2c(cc1O)CC[C@@H]1[C@@H]2CC[C@]2(C)[C@@H](CC#N)CC[C@@H]12 |  |  | 0.49 | 0.12 |  |  |  |  |  | 
CCc1cc2c(cc1O)CC[C@@H]1[C@@H]2CC[C@]2(C)[C@@H](CN(C)C)CC[C@@H]12 |  |  | 10.1 | 9.5 | 21.4 | 16.2 | 39.8 | 11.5 | 43.7 | 18.6
COc1cc2c(cc1OS(N)(=O)=O)CC[C@@H]1[C@@H]2CC[C@]2(C)[C@@H](NS(N)(=O)=O)CC[C@@H]12 |  |  | 6.13 | 5.6 |  |  |  |  |  | 
COc1cc2c(cc1OCc1ccccc1)CC[C@@H]1[C@@H]2CC[C@]2(C)[C@@H](OS(C)(=O)=O)CC[C@@H]12 |  |  |  |  | 6.9 | 4.6 | 2.9 | 5.9 | 19.9 | 14.4
COc1cc2c(cc1OS(N)(=O)=O)CC[C@@H]1[C@@H]2CC[C@]2(C)C(=O)CC[C@@H]12 | 22 | 3.3 | 0.46 | 0.12 |  |  |  |  |  | 
COc1cc2c(cc1O)CC[C@@H]1[C@@H]2CC[C@]2(C)C(OS(N)(=O)=O)CC[C@@H]12 (some centres not stated) |  | > 40 |  |  |  |  |  |  |  | 
CCc1cc2c(cc1O)CC[C@@H]1[C@@H]2CC[C@]2(C)[C@@H](OS(C)(=O)=O)CC[C@@H]12 |  |  | 5.58 |  |  |  |  |  |  | 
CCc1cc2c(cc1O)CC[C@@H]1[C@@H]2CC[C@]2(C)[C@@H](NS(C)(=O)=O)CC[C@@H]12 |  |  | > 100 |  |  |  |  |  |  | 
COc1cc2c(cc1OS(N)(=O)=O)CC[C@@H]1[C@@H]2CC[C@]2(C)[C@@H](NS(C)(=O)=O)CC[C@@H]12 |  |  | 9.9 | 5.2 | 9.6 | 3.2 | 3.5 | 5.6 | 23.4 | 7.1
CCc1cc2c(cc1O)CC[C@@H]1[C@@H]2CC[C@@]2(C)[C@H]1CC[C@@H]2S(C)(=O)=O |  |  | > 100 | > 100 |  |  |  |  |  | 
